Several values for one entry are separate records, joined by “and”; a condition that tells them apart may be missing. Equal values may be shown once.
Test system: Fibroblast
Test: Multiplex assay against human fibroblast
Type: toxicity, cell-based
Procedure, shortened: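 Tubulin, mitochondrial-mass and membrane-permeability phenotypes are per cents of healthy-nucleus cells. Cells were gated by CellPathfinder machine learning into Hoechst high-intensity objects or normal cells, normal cells into healthy, pyknosed or fragmented nuclei, and pyknosed cells into mitotic or apoptotic. Before that, live cells stained at seeding with Hoechst33342, BioTracker Green Microtubule Cytoskeleton Dye, MitoTracker Red and Annexin V Alexa Fluor 680 were imaged on a CQ1 microscope at 37°C and 5% CO2 after compound addition.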

[1] = 12 h, 1 µM, compound concentration 1 uM
[2] = 12 h, 10 µM, compound concentration 10 uM
[3] = 24 h, 1 µM, compound concentration 1 uM
[4] = 24 h, 10 µM, compound concentration 10 uM
[5] = 48 h, 1 µM, compound concentration 1 uM
[6] = 48 h, 10 µM, compound concentration 10 uM

`CC(C)(C)c1cc(NC(=O)Nc2ccc(-c3cn4c(n3)sc3cc(OCCN5CCOCC5)ccc34)cc2)no1` [QUIZARTINIB] was tested, and the “Population Apoptotic (%)” value [1] was 42% and 41%, the “Population Fragmented Nuclei (%)” value [1] was 16% and 24% and the “Population Healthy Nuclei (%)” value [1] was 65% and 52%. The “Population Hoechst High Intensity Objects (%)” value [1] was 2%, the “Population Membrane Permeable-Phenotype (%)” value [1] was 0% and 1% and the “Population Mitochondria Different-Phenotype (%)” value [1] was 7% and 5%. The “Population Mitotic Cells (%)” value [1] was 57% and 58%, the “Population Normal (%)” value [1] was 97% and the “Population Pyknosed Nuclei (%)” value [1] was 17% and 23%. For the same molecule, the “Population Tubulin-Different-Phenotype (%)” value [1] was 31% and 41%, the “Total Cell Count” value [1] was 150 and 137 and the “Population Apoptotic (%)” value [2] was 43% and 48%. For the same molecule, the “Population Fragmented Nuclei (%)” value [2] was 34% and 35%, the “Population Healthy Nuclei (%)” value [2] was 56% and 45% and the “Population Hoechst High Intensity Objects (%)” value [2] was 3% and 5%. The “Population Membrane Permeable-Phenotype (%)” value [2] was 0% and 5%, the “Population Mitochondria Different-Phenotype (%)” value [2] was 10% and 5% and the “Population Mitotic Cells (%)” value [2] was 56% and 51%. The “Population Normal (%)” value [2] was 96% and 94%, the “Population Pyknosed Nuclei (%)” value [2] was 8% and 18% and the “Population Tubulin-Different-Phenotype (%)” value [2] was 75% and 70%. For the same molecule, the “Total Cell Count” value [2] was 190 and 162, the “Population Apoptotic (%)” value [3] was 58% and 42% and the “Population Fragmented Nuclei (%)” value [3] was 14% and 25%. The “Population Healthy Nuclei (%)” value [3] was 72% and 61%, the “Population Hoechst High Intensity Objects (%)” value [3] was 1% and 3% and the “Population Membrane Permeable-Phenotype (%)” value [3] was 0% and 2%. The “Population Mitochondria Different-Phenotype (%)” value [3] was 6%, the “Population Mitotic Cells (%)” value [3] was 41% and 57% and the “Population Normal (%)” value [3] was 98% and 96%. The “Population Pyknosed Nuclei (%)” value [3] was 12% and 13%, the “Population Tubulin-Different-Phenotype (%)” value [3] was 32% and 44% and the “Total Cell Count” value [3] was 137 and 152. For the same molecule, the “Population Apoptotic (%)” value [4] was 75% and 39%, the “Population Fragmented Nuclei (%)” value [4] was 33% and 40% and the “Population Healthy Nuclei (%)” value [4] was 57% and 46%. For the same molecule, the “Population Hoechst High Intensity Objects (%)” value [4] was 1% and 4%, the “Population Membrane Permeable-Phenotype (%)” value [4] was 0% and 1% and the “Population Mitochondria Different-Phenotype (%)” value [4] was 21% and 10%. For the same molecule, the “Population Mitotic Cells (%)” value [4] was 25% and 60%, the “Population Normal (%)” value [4] was 98% and 95% and the “Population Pyknosed Nuclei (%)” value [4] was 8% and 13%. The “Population Tubulin-Different-Phenotype (%)” value [4] was 71% and 70%, the “Total Cell Count” value [4] was 190 and 179 and the “Population Apoptotic (%)” value [5] was 75% and 42%. The “Population Fragmented Nuclei (%)” value [5] was 19% and 30%, the “Population Healthy Nuclei (%)” value [5] was 71% and 60% and the “Population Hoechst High Intensity Objects (%)” value [5] was 8% and 3%. The “Population Membrane Permeable-Phenotype (%)” value [5] was 0% and 1%, the “Population Mitochondria Different-Phenotype (%)” value [5] was 5% and 8% and the “Population Mitotic Cells (%)” value [5] was 25% and 57%. For the same molecule, the “Population Normal (%)” value [5] was 91% and 96%, the “Population Pyknosed Nuclei (%)” value [5] was 9% and the “Population Tubulin-Different-Phenotype (%)” value [5] was 38% and 34%. The “Total Cell Count” value [5] was 145 and 158, the “Population Apoptotic (%)” value [6] was 79% and 60% and the “Population Fragmented Nuclei (%)” value [6] was 30% and 44%. The “Population Healthy Nuclei (%)” value [6] was 56% and 50%, the “Population Hoechst High Intensity Objects (%)” value [6] was 7% and 3% and the “Population Membrane Permeable-Phenotype (%)” value [6] was 0% and 2%. The “Population Mitotic Cells (%)” value [6] was 20% and 40%, the “Population Normal (%)” value [6] was 92% and 96% and the “Population Pyknosed Nuclei (%)” value [6] was 13% and 5%. The “Population Tubulin-Different-Phenotype (%)” value [6] was 74% and 59% and the “Total Cell Count” value [6] was 195.
For `O=c1nc2[nH]c3ccccc3nc-2c(=O)[nH]1` [ALLOXAZINE], the “Population Apoptotic (%)” value [1] was 56% and 37%, the “Population Fragmented Nuclei (%)” value [1] was 16% and 26% and the “Population Healthy Nuclei (%)” value [1] was 67% and 50%. The “Population Hoechst High Intensity Objects (%)” value [1] was 5% and 3%, the “Population Membrane Permeable-Phenotype (%)” value [1] was 0% and 6% and the “Population Mitochondria Different-Phenotype (%)” value [1] was 2% and 3%. The “Population Mitotic Cells (%)” value [1] was 43% and 62%, the “Population Normal (%)” value [1] was 94% and 96% and the “Population Pyknosed Nuclei (%)” value [1] was 16% and 23%. For the same molecule, the “Population Tubulin-Different-Phenotype (%)” value [1] was 23% and 33%, the “Total Cell Count” value [1] was 193 and 131 and the “Population Apoptotic (%)” value [2] was 33% and 41%. For the same molecule, the “Population Fragmented Nuclei (%)” value [2] was 23% and 41%, the “Population Healthy Nuclei (%)” value [2] was 60% and 38% and the “Population Hoechst High Intensity Objects (%)” value [2] was 4% and 1%. The “Population Membrane Permeable-Phenotype (%)” value [2] was 3%, the “Population Mitochondria Different-Phenotype (%)” value [2] was 5% and 15% and the “Population Mitotic Cells (%)” value [2] was 66% and 58%. The “Population Normal (%)” value [2] was 95% and 98%, the “Population Pyknosed Nuclei (%)” value [2] was 15% and 20% and the “Population Tubulin-Different-Phenotype (%)” value [2] was 23% and 57%. For the same molecule, the “Total Cell Count” value [2] was 158 and 86, the “Population Apoptotic (%)” value [3] was 52% and 36% and the “Population Fragmented Nuclei (%)” value [3] was 17% and 31%. For the same molecule, the “Population Healthy Nuclei (%)” value [3] was 69% and 41%, the “Population Hoechst High Intensity Objects (%)” value [3] was 3% and 4% and the “Population Membrane Permeable-Phenotype (%)” value [3] was 0% and 2%. For the same molecule, the “Population Mitochondria Different-Phenotype (%)” value [3] was 2% and 0%, the “Population Mitotic Cells (%)” value [3] was 47% and 63% and the “Population Normal (%)” value [3] was 96% and 95%. The “Population Pyknosed Nuclei (%)” value [3] was 12% and 27%, the “Population Tubulin-Different-Phenotype (%)” value [3] was 21% and 31% and the “Total Cell Count” value [3] was 190 and 114. For the same molecule, the “Population Apoptotic (%)” value [4] was 47% and 64%, the “Population Fragmented Nuclei (%)” value [4] was 19% and 45% and the “Population Healthy Nuclei (%)” value [4] was 64% and 32%. The “Population Hoechst High Intensity Objects (%)” value [4] was 3%, the “Population Membrane Permeable-Phenotype (%)” value [4] was 0% and the “Population Mitochondria Different-Phenotype (%)” value [4] was 2% and 7%. For the same molecule, the “Population Mitotic Cells (%)” value [4] was 52% and 35%, the “Population Normal (%)” value [4] was 96% and the “Population Pyknosed Nuclei (%)” value [4] was 15% and 21%. For the same molecule, the “Population Tubulin-Different-Phenotype (%)” value [4] was 22% and 50%, the “Total Cell Count” value [4] was 153 and 82 and the “Population Apoptotic (%)” value [5] was 71% and 39%. For the same molecule, the “Population Fragmented Nuclei (%)” value [5] was 14% and 30%, the “Population Healthy Nuclei (%)” value [5] was 72% and 48% and the “Population Hoechst High Intensity Objects (%)” value [5] was 9% and 3%. The “Population Membrane Permeable-Phenotype (%)” value [5] was 0% and 9%, the “Population Mitochondria Different-Phenotype (%)” value [5] was 1% and the “Population Mitotic Cells (%)” value [5] was 28% and 60%. The “Population Normal (%)” value [5] was 90% and 96%, the “Population Pyknosed Nuclei (%)” value [5] was 13% and 20% and the “Population Tubulin-Different-Phenotype (%)” value [5] was 23% and 56%. The “Total Cell Count” value [5] was 178 and 114, the “Population Apoptotic (%)” value [6] was 55% and 45% and the “Population Fragmented Nuclei (%)” value [6] was 26% and 49%. For the same molecule, the “Population Healthy Nuclei (%)” value [6] was 61% and 36%, the “Population Hoechst High Intensity Objects (%)” value [6] was 6% and 2% and the “Population Membrane Permeable-Phenotype (%)” value [6] was 2% and 3%. For the same molecule, the “Population Mitotic Cells (%)” value [6] was 44% and 54%, the “Population Normal (%)” value [6] was 93% and 97% and the “Population Pyknosed Nuclei (%)” value [6] was 11% and 13%. The “Population Tubulin-Different-Phenotype (%)” value [6] was 29% and 51% and the “Total Cell Count” value [6] was 164 and 81.
